For assay [1], the target named is Peptidyl-prolyl cis-trans isomerase FKBP1A (Homo sapiens, UniProt P62942). Kind of assay: Inhibitory binding activity against human Immunophilin-FK-506 binding protein 12. A digest of the protocol:
(§1)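 IC50 values are reported as mean ± SD for the stated number of determinations, using human cells or protein.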

The species named for the next assay is Homo sapiens. As to the kind of experiment: Inhibition of human mixed lymphocyte response (MLR). The format is functional. A digest of the protocol:
as §1

In a further assay the test system is Rattus norvegicus. Kind of assay: Inhibition of rat popliteal lymph node (PLN) hyperplasia when given ip. The format is functional. An outline of the steps: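 Popliteal lymph node hyperplasia is induced in Lewis rats by Brown Norway rat cells, and its inhibition is measured.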

Chain of Peptidyl-prolyl cis-trans isomerase FKBP1A (P62942 whole entry): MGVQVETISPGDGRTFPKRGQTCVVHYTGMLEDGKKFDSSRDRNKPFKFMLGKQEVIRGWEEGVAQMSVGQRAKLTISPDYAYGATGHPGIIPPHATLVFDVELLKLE

Consider `CC[C@@H]1/C=C(\C)C[C@H](C)C[C@H](OC)[C@H]2O[C@@](O)(C(=O)C(=O)N3CCCC[C@H]3C(=O)O[C@H](/C(C)=C/C3CC[C@@H](OCC(=O)Nc4ccccn4)[C@H](OC)C3)[C@H](C)[C@@H](O)CC1=O)[C@H](C)C[C@@H]2OC` (some centres undefined), for which the values for the IC50 (in assay [1]; in the assay listed under Homo sapiens) were 2.4 nM and 0.05 nM, respectively.
As for `CC[C@@H]1/C=C(\C)C[C@H](C)C[C@H](OC)[C@H]2O[C@@](O)(C(=O)C(=O)N3CCCC[C@H]3C(=O)O[C@H](/C(C)=C/C3CC[C@@H](OCC(=O)Nc4cccnc4)[C@H](OC)C3)[C@H](C)[C@@H](O)CC1=O)[C@H](C)C[C@@H]2OC` (some centres undefined), the IC50 in assay [1] was found to be 3.3 nM; in the assay filed under Homo sapiens, 0.1 nM.
Consider `CC[C@@H]1/C=C(\C)C[C@H](C)C[C@H](OC)[C@H]2O[C@@](O)(C(=O)C(=O)N3CCCC[C@H]3C(=O)O[C@H](/C(C)=C/C3CC[C@@H](OCC(=O)NCCc4ccccc4)[C@H](OC)C3)[C@H](C)[C@@H](O)CC1=O)[C@H](C)C[C@@H]2OC` (some centres undefined), for which the results for the IC50 (in assay [1]; in the assay filed under Homo sapiens) were 13 nM and 0.34 nM, respectively. In the assay with Rattus norvegicus, this molecule registered an ED50 of over 3 mg/kg/day.
The matching figures for `CC[C@@H]1/C=C(\C)C[C@H](C)C[C@H](OC)[C@H]2O[C@@](O)(C(=O)C(=O)N3CCCC[C@H]3C(=O)O[C@H](/C(C)=C/C3CC[C@@H](OCC(N)=O)[C@H](OC)C3)[C@H](C)[C@@H](O)CC1=O)[C@H](C)C[C@@H]2OC` (some centres undefined): 0.6 nM, 0.13 nM and 0.3 mg/kg/day.
As to `CC[C@@H]1/C=C(\C)C[C@H](C)C[C@H](OC)[C@H]2O[C@@](O)(C(=O)C(=O)N3CCCCC3C(=O)O[C@H](/C(C)=C/C3CC[C@@H](OCC(=O)OCc4ccccc4)[C@H](OC)C3)[C@H](C)[C@@H](O)CC1=O)[C@H](C)C[C@@H]2OC` (some centres undefined), the values for the IC50 (in assay [1]; in the assay filed under Homo sapiens) were 68 nM and 7.62 nM, respectively. The ED50 with Rattus norvegicus is over 3 mg/kg/day.
For `CC[C@@H]1/C=C(\C)C[C@H](C)C[C@H](OC)[C@H]2O[C@@](O)(C(=O)C(=O)N3CCCC[C@H]3C(=O)O[C@H](/C(C)=C/C3CC[C@@H](OCC(=O)N(C)Cc4ccccc4)[C@H](OC)C3)[C@H](C)[C@@H](O)CC1=O)[C@H](C)C[C@@H]2OC` (some centres undefined) the same measures were 5.6 nM, 0.09 nM and over 3 mg/kg/day.
As for `CC[C@@H]1/C=C(\C)C[C@H](C)C[C@H](OC)[C@H]2O[C@@](O)(C(=O)C(=O)N3CCCC[C@H]3C(=O)O[C@H](/C(C)=C/C3CC[C@@H](OCC(=O)Nc4cccc(C(F)(F)F)c4)[C@H](OC)C3)[C@H](C)[C@@H](O)CC1=O)[C@H](C)C[C@@H]2OC` (some centres undefined), the results for the IC50 (in assay [1]; in the assay listed under Homo sapiens) were 470 nM and 0.14 nM, respectively.
`CO[C@H]1C[C@@H]2CC[C@@H](C)[C@@](O)(O2)C(=O)C(=O)N2CCCC[C@H]2C(=O)O[C@H]([C@H](C)C[C@@H]2CC[C@@H](O)[C@H](OC)C2)CC(=O)[C@H](C)/C=C(\C)[C@@H](O)[C@@H](OC)C(=O)[C@H](C)C[C@H](C)/C=C/C=C/C=C/1C` [SIROLIMUS] yielded an IC50 in the assay listed under Homo sapiens of 1.27 nM. Further, it took a dose of 2.1 mg/kg/day to reach the 50% effect level with Rattus norvegicus (ED50).
As to `CC[C@@H]1/C=C(\C)C[C@H](C)C[C@H](OC)[C@H]2O[C@@](O)(C(=O)C(=O)N3CCCC[C@H]3C(=O)O[C@H](/C(C)=C/C3CC[C@@H](OCC(=O)Nc4ccc(O)cc4)[C@H](OC)C3)[C@H](C)[C@@H](O)CC1=O)[C@H](C)C[C@@H]2OC` (some centres undefined), the IC50 was 16 nM in assay [1] and 0.14 nM in the assay listed under Homo sapiens.
For `CC[C@@H]1/C=C(\C)C[C@H](C)C[C@H](OC)[C@H]2O[C@@](O)(C(=O)C(=O)N3CCCC[C@H]3C(=O)O[C@H](/C(C)=C/C3CC[C@@H](OCC(=O)Nc4cccc(F)c4)[C@H](OC)C3)[C@H](C)[C@@H](O)CC1=O)[C@H](C)C[C@@H]2OC` (some centres undefined), the IC50 stood at 180 nM in assay [1] and 0.16 nM in the assay listed under Homo sapiens.
In the case of `CC[C@@H]1/C=C(\C)C[C@H](C)C[C@H](OC)[C@H]2O[C@@](O)(C(=O)C(=O)N3CCCC[C@H]3C(=O)O[C@H](/C(C)=C/C3CC[C@@H](OCC(=O)O)[C@H](OC)C3)[C@H](C)[C@@H](O)CC1=O)[C@H](C)C[C@@H]2OC` (some centres undefined), the IC50 in assay [1] came to 4 nM; in the assay filed under Homo sapiens it was 140 nM. The ED50 with Rattus norvegicus is over 3 mg/kg/day.
Turning to `CCOC(=O)CO[C@@H]1CCC(/C=C(\C)[C@H]2OC(=O)[C@@H]3CCCCN3C(=O)C(=O)[C@]3(O)O[C@H]([C@@H](OC)C[C@@H](C)C/C(C)=C/[C@@H](CC)C(=O)C[C@H](O)[C@H]2C)[C@@H](OC)C[C@H]3C)C[C@H]1OC` (some centres undefined), the values for the IC50 (in assay [1]; in the assay filed under Homo sapiens) were 9.4 nM and 0.91 nM, respectively. Also, in the assay with Rattus norvegicus, the ED50 is over 3 mg/kg/day.
For `CC[C@@H]1/C=C(\C)C[C@H](C)C[C@H](OC)[C@H]2O[C@@](O)(C(=O)C(=O)N3CCCC[C@H]3C(=O)O[C@H](/C(C)=C/C3CC[C@@H](OCC(=O)Nc4ccc(Cl)cc4)[C@H](OC)C3)[C@H](C)[C@@H](O)CC1=O)[C@H](C)C[C@@H]2OC` (some centres undefined), the IC50 in assay [1] was determined as 180 nM; in the assay listed under Homo sapiens it was 0.07 nM.
With `CC[C@@H]1/C=C(\C)C[C@H](C)C[C@H](OC)[C@H]2O[C@@](O)(C(=O)C(=O)N3CCCC[C@H]3C(=O)O[C@H](/C(C)=C/C3CC[C@@H](OCC(=O)N(C)CCc4ccccc4)[C@H](OC)C3)[C@H](C)[C@@H](O)CC1=O)[C@H](C)C[C@@H]2OC` (some centres undefined), the IC50 stood at 0.4 nM in assay [1] and 0.64 nM in the assay filed under Homo sapiens. This molecule also returned an ED50 in the assay with Rattus norvegicus of over 3 mg/kg/day.
In the case of `CC[C@@H]1/C=C(\C)C[C@H](C)C[C@H](OC)[C@H]2O[C@@](O)(C(=O)C(=O)N3CCCC[C@H]3C(=O)O[C@H](/C(C)=C/C3CC[C@@H](OCC(=O)Nc4ccc(C)cc4)[C@H](OC)C3)[C@H](C)[C@@H](O)CC1=O)[C@H](C)C[C@@H]2OC` (some centres undefined), the IC50 worked out at 71 nM in assay [1] and 0.02 nM in the assay filed under Homo sapiens.
On to `CC[C@@H]1/C=C(\C)C[C@H](C)C[C@H](OC)[C@H]2O[C@@](O)(C(=O)C(=O)N3CCCC[C@H]3C(=O)O[C@H](/C(C)=C/C3CC[C@@H](OCC(=O)NC4CCCCC4)[C@H](OC)C3)[C@H](C)[C@@H](O)CC1=O)[C@H](C)C[C@@H]2OC` (some centres undefined), for which the IC50 in assay [1] worked out at 2 nM; in the assay listed under Homo sapiens, 0.47 nM.
In the case of `CC[C@@H]1/C=C(\C)C[C@H](C)C[C@H](OC)[C@H]2O[C@@](O)(C(=O)C(=O)N3CCCC[C@H]3C(=O)O[C@H](/C(C)=C/C3CC[C@@H](OCC(=O)Nc4ccccc4)[C@H](OC)C3)[C@H](C)[C@@H](O)CC1=O)[C@H](C)C[C@@H]2OC` (some centres undefined), the IC50 came out at 170 nM in assay [1] and 0.29 nM in the assay listed under Homo sapiens. This molecule also came in with an ED50 with Rattus norvegicus of 1.4 mg/kg/day.
As to `CC[C@@H]1/C=C(\C)C[C@H](C)C[C@H](OC)[C@H]2O[C@@](O)(C(=O)C(=O)N3CCCC[C@H]3C(=O)O[C@H](/C(C)=C/C3CC[C@@H](OCC(=O)N(C)c4ccccc4)[C@H](OC)C3)[C@H](C)[C@@H](O)CC1=O)[C@H](C)C[C@@H]2OC` (some centres undefined), the IC50 is 2.9 nM in assay [1] and 0.26 nM in the assay filed under Homo sapiens. For the same molecule, in the assay with Rattus norvegicus, the 50% effect level (ED50) was put at a dose of 1.9 mg/kg/day.
The molecule `CC[C@@H]1/C=C(\C)C[C@H](C)C[C@H](OC)[C@H]2O[C@@](O)(C(=O)C(=O)N3CCCC[C@H]3C(=O)O[C@H](/C(C)=C/[C@@H]3CC[C@@H](O)[C@H](OC)C3)[C@H](C)[C@@H](O)CC1=O)[C@H](C)C[C@@H]2OC` [ASCOMYCIN] showed an IC50 in assay [1] of 2.1 nM. Further, the 50% effect level in the assay on Rattus norvegicus (ED50) was put at a dose of 0.3 mg/kg/day.
With `CC[C@@H]1/C=C(\C)C[C@H](C)C[C@H](OC)[C@H]2O[C@@](O)(C(=O)C(=O)N3CCCC[C@H]3C(=O)O[C@H](/C(C)=C/C3CC[C@@H](OCC(=O)Nc4ccc(OC)cc4)[C@H](OC)C3)[C@H](C)[C@@H](O)CC1=O)[C@H](C)C[C@@H]2OC` (some centres undefined), the results for the IC50 (in assay [1]; in the assay filed under Homo sapiens) were 50 nM and 0.04 nM, respectively.
The matching figures for `CC[C@@H]1/C=C(\C)C[C@H](C)C[C@H](OC)[C@H]2O[C@@](O)(C(=O)C(=O)N3CCCC[C@H]3C(=O)O[C@H](/C(C)=C/C3CC[C@@H](OCC(=O)Nc4ccc(C(F)(F)F)cc4)[C@H](OC)C3)[C@H](C)[C@@H](O)CC1=O)[C@H](C)C[C@@H]2OC` (some centres undefined): 570 nM and 0.23 nM.
For `CC[C@@H]1/C=C(\C)C[C@H](C)C[C@H](OC)[C@H]2O[C@@](O)(C(=O)C(=O)N3CCCC[C@H]3C(=O)O[C@H](/C(C)=C/C3CC[C@@H](OCC(=O)Nc4ccc(N5CCOCC5)cc4)[C@H](OC)C3)[C@H](C)[C@@H](O)CC1=O)[C@H](C)C[C@@H]2OC` (some centres undefined) the same measures were 19 nM and 0.58 nM.
In the case of `CC[C@@H]1/C=C(\C)C[C@H](C)C[C@H](OC)[C@H]2O[C@@](O)(C(=O)C(=O)N3CCCC[C@H]3C(=O)O[C@H](/C(C)=C/C3CC[C@@H](OCC(=O)NCc4ccccc4)[C@H](OC)C3)[C@H](C)[C@@H](O)CC1=O)[C@H](C)C[C@@H]2OC` (some centres undefined), the IC50 was 48 nM in assay [1] and 0.79 nM in the assay listed under Homo sapiens. For the same molecule, the 50% effect level in the assay on Rattus norvegicus (ED50) was put at a dose of 1.2 mg/kg/day.
For the molecule `CC[C@@H]1/C=C(\C)C[C@H](C)C[C@H](OC)[C@H]2O[C@@](O)(C(=O)C(=O)N3CCCC[C@H]3C(=O)O[C@H](/C(C)=C/C3CC[C@@H](OCC(=O)Nc4ccc(F)cc4)[C@H](OC)C3)[C@H](C)[C@@H](O)CC1=O)[C@H](C)C[C@@H]2OC` (some centres undefined), the IC50 in assay [1] was 46 nM; in the assay listed under Homo sapiens it was 0.03 nM.
The molecule `C=CC[C@@H]1/C=C(\C)C[C@H](C)C[C@H](OC)[C@H]2O[C@@](O)(C(=O)C(=O)N3CCCC[C@H]3C(=O)O[C@H](/C(C)=C/[C@@H]3CC[C@@H](O)[C@H](OC)C3)[C@H](C)[C@@H](O)CC1=O)[C@H](C)C[C@@H]2OC` [TACROLIMUS ANHYDROUS] came in with an IC50 in the assay listed under Homo sapiens of 0.48 nM. For the same molecule, the ED50 in the assay with Rattus norvegicus is 0.1 mg/kg/day.
`CC[C@@H]1/C=C(\C)C[C@H](C)C[C@H](OC)[C@H]2O[C@@](O)(C(=O)C(=O)N3CCCC[C@H]3C(=O)O[C@H](/C(C)=C/C3CC[C@@H](OCC(=O)Nc4ccc(Cl)c(Cl)c4)[C@H](OC)C3)[C@H](C)[C@@H](O)CC1=O)[C@H](C)C[C@@H]2OC` (some centres undefined): the IC50 in assay [1] amounted to 500 nM; in the assay filed under Homo sapiens, 0.55 nM.
Turning to `CC[C@@H]1/C=C(\C)C[C@H](C)C[C@H](OC)[C@H]2O[C@@](O)(C(=O)C(=O)N3CCCC[C@H]3C(=O)O[C@H](/C(C)=C/C3CC[C@@H](OCC(=O)Nc4ccncc4)[C@H](OC)C3)[C@H](C)[C@@H](O)CC1=O)[C@H](C)C[C@@H]2OC` (some centres undefined), the figures for the half-maximal inhibitory concentration (IC50) (in assay [1]; in the assay filed under Homo sapiens) were 3.2 nM and 0.16 nM, respectively.

What is called IC50 is the concentration needed to halve the response being measured. A higher IC50 goes with weaker potency in that assay. By ED50 is commonly meant the dose at which the effect has come halfway, by size or by number of responders. Higher therefore signals weaker potency.

The values are drawn from ChEMBL document CHEMBL1131619, “32-Ascomycinyloxyacetic acid derived immunosuppressants. Independence of immunophilin binding and immunosuppressive potency” (J Med Chem, 1998).
